Entries after “also recorded” stand apart in the source; their conditions may differ. No end group written: not given here. *: point of attachment. pNA = O=[N+]([O-])c1ccc(N*)cc1; Cbz = O=C(OCc1ccccc1)*
Assays:
DPP4 = details: ref [64]; cited from earlier work
[1] = test system: apPEP (WT and D622N crystals); experiment: Crystal soaking with zPP; assay type: binding, Aeromonus punctata
Outline: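 Native full-length WT or D622N apPEP (E. coli-expressed, Ni-affinity purified, thrombin-cleaved, SEC) crystallized at 14 °C with 20 mM MES pH 6.5 and PEG. Crystals were cryoequilibrated 1–2 days at 4 °C, soaked overnight at 4 °C, then glutaraldehyde vapour cross-linked for 4 h at 4 °C. Data were collected at 100 K; structures solved by molecular replacement, with inhibitor placed from difference maps.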

[2] = cited from earlier work; for side effects (in words): ref [18], [19]; for duration of action (in words): reference not given
PEP = details: ref [9]; cited from earlier work
[3] = test system: apPEP (WT Aeromonus punctata PEP); experiment: apPEP enzyme kinetics with chromogenic/fluorescent substrate Z-Gly-Pro-pNA; assay type: biochemical
Outline: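 Free pNA was read […] to give initial velocities. Km came from a Lineweaver-Burk plot over 31–500 μM substrate. kcat/Km was taken as Vo/SoEo at two or more substrate concentrations.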

For “neuropeptide Y: involved in neurogenic inflammation and blood pressure regulation”, the “cleavage efficiency by DPP4 relative to GLP1 (in words)” value (DPP4) is given as “even higher efficiency than GLP1”.

In the case of “benzyloxy-carbonyl-prolyl-prolinal [zPP]”, the “contact with catalytic Ser538 (in words)” value ([1]; D622N-zPP structure) is reported as “makes van der Waals contact with the aldehyde group of the inhibitor” and the “conformational change induced by inhibitor (in words)” value ([1]; preformed native crystals soaked with 10 mM zPP overnight at 4 °C) is reported as “inducing a conformational change from opened (red) to closed (blue) states; also recorded: induces large scale interdomain closure”.

For “gastrin-releasing peptide 3–27: DPP4 substrate (LPAGGGTVLTKMYPRGNHWAVGHLM; ends and bridges not checked; UniProt P07492 26-50, looked up, fragment)”, the “cleavage efficiency by DPP4 relative to GLP1 (in words)” value (DPP4) is given as “even higher efficiency than GLP1”.

In the case of `N#C[C@@H]1CCCN1C(=O)CNC12CC3CC(CC(O)(C3)C1)C2` [Galvus], the “side effects (in words)” value [2] is given as “no significant negative side effects” and the “duration of action (in words)” value [2] is given as “act transiently”.

In the case of IP10: DPP4 substrate, the “cleavage efficiency by DPP4 relative to GLP1 (in words)” value (DPP4) is given as “even higher efficiency than GLP1”.

In the case of “bradykinin: cleaved by PEP (RPPGFSPFR; Bradykinin; UniProt P01042 381-389, looked up)”, the “cleavage by PEP (in words)” value (PEP) is listed as “Cleavage”.

For angiotensin I-II, the “cleavage by PEP (in words)” value (PEP) is listed as “Cleavage”.

Molecule Cbz-Gly-Pro-pNA has a kcat ([3]; 20 mM Tris-HCl (pH 8), 100 mM NaCl, 34 °C) of 505 s⁻¹ and a kcat/Km ([3]; from initial rates, kcat/Km = Vo/SoEo, substrate 16–62 μM, pH 8, 34 °C) of 623000 M⁻¹ s⁻¹.

In the case of `N[C@@H](CC(=O)N1CCn2c(nnc2C(F)(F)F)C1)Cc1cc(F)c(F)cc1F` [Januvia], the “side effects (in words)” value [2] is given as “no significant negative side effects” and the “duration of action (in words)” value [2] is given as “act transiently”.

For stromal cell-derived factor 1α, the “cleavage efficiency by DPP4 relative to GLP1 (in words)” value (DPP4) is given as “even higher efficiency than GLP1”.

B1: interferon-inducible T cell α: DPP4 substrate (protein, UniProt O14625 22-94, looked up)
C-X-C motif chemokine 11: FPMFKRGRCLCIGPGVKAVKVADIEKASIMYPSNNCDKIEVIITLKENKGQRCLNPKSKQARLIIKKVERKNF
For B1, the “cleavage efficiency by DPP4 relative to GLP1 (in words)” value (DPP4) is given as “even higher efficiency than GLP1”.

B2: monocyte-derived chemokine: DPP4 substrate (protein, UniProt O00626 25-93, looked up)
C-C motif chemokine 22: GPYGANMEDSVCCRDYVRYRLPLRVVKHFYWTSDSCPRPGVVLLTFRDKEICADPRVPWVKMILNKLSQ
In the case of B2, the “cleavage efficiency by DPP4 relative to GLP1 (in words)” value (DPP4) is listed as “even higher efficiency than GLP1”.

B3: Mig: DPP4 substrate (protein, UniProt Q07325 23-125, looked up)
C-X-C motif chemokine 9: TPVVRKGRCSCISTNQGTIHLQSLKDLKQFAPSPSCEKIEIIATLKNGVQTCLNPDSADVKELIKKWEKQVSQKKKQKNGKKHQKKKVLKVRKSQRSRQKKTT
In the case of B3, the “cleavage efficiency by DPP4 relative to GLP1 (in words)” value (DPP4) is listed as “even higher efficiency than GLP1”.

From article PMC2898448 (The Journal of Biological Chemistry, 2010)
